These results are taken from ChEMBL document CHEMBL4425091, “Bafilomycins and Odoriferous Sesquiterpenoids from Streptomyces albolongus Isolated from Elephas maximus Feces” (J Nat Prod, 2016).

As a reminder, the IC50 is the concentration at which inhibition is half-maximal. As a reminder, the MIC is the lowest concentration found to suppress growth. Lower therefore signals inhibition by little substance.

The structures appear in SMILES notation. Values after ≈ are worked out from the molar mass of the structure shown. Structures can show the parent of a compound that is named as a salt. Active and inactive are the calls of the source. Bounds are passed on as bounds.

For experiment [1], the system named is Candida parapsilosis. Kind of experiment: Antifungal activity against Candida parapsilosis ATCC 22019 at 100 ug/ml after 48 hrs by MTT based microbroth dilution assay. Type of experiment: functional, organism-based. (Broth dilution looks for growth in wells or tubes with falling amounts of substance.)
Experiment [2] deals with Candida albicans. Kind of experiment: Antifungal activity against Candida albicans ATCC MYA-2876 at 100 ug/ml after 48 hrs by MTT based microbroth dilution assay. In kind it is functional, organism-based.
The subject of experiment [3] is Cryptococcus neoformans. Kind of experiment: Antifungal activity against Cryptococcus neoformans ATCC 208821 at 100 ug/ml after 72 hrs by MTT based microbroth dilution assay. Type of experiment: functional, organism-based.
Another experiment concerns Escherichia coli. Kind of experiment: Antibacterial activity against Escherichia coli ATCC 25922 at 100 ug/ml after 24 hrs by MTT based microbroth dilution assay. In kind it is functional, organism-based.
For another experiment, the system named is Caco-2. Kind of experiment: Cytotoxicity against human Caco2 cells assessed as reduction in cell viability by MTT assay. In kind it is functional, cell-based. In a few lines: (§1)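 MTT viability assay in human cancer cell lines. IC50 was defined as a 50% reduction of absorbance relative to the control assay. Adriamycin served as the positive control.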
A general note: Tetrazolium dyes change colour on reduction, which living cells bring about.

Another experiment concerns Staphylococcus aureus. Kind of experiment: Antibacterial activity against Staphylococcus aureus ATCC 25923 at 100 ug/ml after 24 hrs by MTT based microbroth dilution assay. In kind it is functional, organism-based.
In a further experiment the test system is NCI-H460. Kind of experiment: Cytotoxicity against human NCI-H460 cells assessed as reduction in cell viability by MTT assay. Type of experiment: functional, cell-based. In short, it runs like this: as §1
A further experiment deals with SMMC-7721. Kind of experiment: Cytotoxicity against human SMMC7721 cells assessed as reduction in cell viability by MTT assay. In kind it is functional, cell-based. In short, it runs like this:
as §1

In another experiment the test system is Bacillus spizizenii. Kind of experiment: Antibacterial activity against Bacillus subtilis ATCC 6633 at 100 ug/ml after 24 hrs by MTT based microbroth dilution assay. In kind it is functional, organism-based.
The next experiment deals with BGC-823. Kind of experiment: Cytotoxicity against human BGC823 cells assessed as reduction in cell viability by MTT assay. In kind it is functional, cell-based. In a few lines:
as §1

The test system of experiment [4] is Candida albicans. Kind of experiment: Antifungal activity against Candida albicans ATCC MYA-2876 after 48 hrs by MTT based microbroth dilution assay. Type of experiment: functional. Conditions: ATCC MYA-2876, 48 h. In short, it runs like this:
(§2)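 MIC by broth microdilution in RPMI-1640 with NaHCO3 and MOPS, pH 7.0. DMSO stocks were 2-fold serially diluted to eight levels, then 10-fold in medium (1.1–0.0086 mg/mL). 10 µL was added to 100 µL yeast suspension: C. albicans and C. parapsilosis at 2 × 10^3 cfu/mL for 48 h; C. neoformans at 5 × 10^4 cfu/mL for 72 h; all at 28 °C. MTT added for 4 h, DMSO solubilization, A570.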

In experiment [5] the test system is Candida parapsilosis. Kind of experiment: Antifungal activity against Candida parapsilosis ATCC 22019 after 48 hrs by MTT based microbroth dilution assay. Conditions: Lodderomyces parapsilosis, ATCC 22019, 48 h. In kind it is functional. In short, it runs like this: as §2
Experiment [6] relates to Cryptococcus neoformans. Kind of experiment: Antifungal activity against Cryptococcus neoformans ATCC 208821 after 72 hrs by MTT based microbroth dilution assay. Type of experiment: functional. The settings on record: ATCC 208821, 72 h. In short, it runs like this: as §2

For the molecule `CO/C1=C\C(C)=C\[C@@H](C)[C@@H](O)[C@@H](C)C/C(C)=C/C=C/[C@H](OC)[C@@H]([C@@H](C)[C@@H](O)[C@H](C)[C@@]2(OC)CC[C@H](C)[C@@H](C(C)C)O2)OC1=O`, the outcome in the experiment with Candida parapsilosis [1], in the experiment with Candida albicans [2], with Cryptococcus neoformans [3], in the experiment with Escherichia coli, in the experiment with Staphylococcus aureus and in the experiment on Bacillus spizizenii was inactive. The IC50 is > 100 µM in the experiment on Caco-2, > 100 µM in the experiment on NCI-H460, 13.6 µM in the experiment with SMMC-7721 and 46.9 µM in the experiment on BGC-823.
As to `CO/C1=C\C(C)=C\[C@@H](C)[C@@H](O)[C@@H](C)C/C(C)=C/C=C/[C@H](OC)[C@@H]([C@@H](C)[C@@H](O)[C@H](C)[C@@]2(OC)C[C@@H](O)[C@H](C)[C@@H](C(C)C)O2)OC1=O`, the result in the experiment on Candida parapsilosis [1], in the experiment with Candida albicans [2], in the experiment on Cryptococcus neoformans [3], in the experiment on Escherichia coli, in the experiment with Staphylococcus aureus and with Bacillus spizizenii was inactive. The IC50 came to 10.2 µM in the experiment with Caco-2, 26.7 µM with NCI-H460, 9.42 µM with SMMC-7721 and 22.4 µM with BGC-823.
Turning to `CO/C1=C\C(C)=C\[C@@H](C)[C@@H](O)[C@@H](C)C/C(C)=C/C=C/[C@H](OC)[C@@H]([C@@H](C)[C@@H](O)[C@H](C)[C@@]2(O)C[C@@H](O)[C@H](C)[C@@H](C(C)C)O2)OC1=O` [BAFILOMYCIN A1], the result in the experiment on Candida parapsilosis [1], in the experiment with Candida albicans [2], in the experiment on Cryptococcus neoformans [3], with Escherichia coli, in the experiment on Staphylococcus aureus and in the experiment with Bacillus spizizenii was inactive. For the same molecule, the IC50 in the experiment with Caco-2 is 5.49 µM; in the experiment with NCI-H460, 12.4 µM; in the experiment on SMMC-7721, 2.03 µM; in the experiment with BGC-823, 6.47 µM.
For `CC1=C[C@@H]2[C@@H](C(C)C)CC[C@H](C)[C@]2(O)CC1`, the outcome with Candida parapsilosis [1], in the experiment on Candida albicans [2], with Cryptococcus neoformans [3], in the experiment on Escherichia coli, with Caco-2 and with Staphylococcus aureus was inactive. The outcome in the experiment on NCI-H460, in the experiment on SMMC-7721, in the experiment with Bacillus spizizenii and in the experiment with BGC-823 was inactive.
As to `COc1cccc2c1C(=O)c1c(O)c3c(c(O)c1C2=O)C[C@@](O)(C(=O)CO)C[C@@H]3O[C@H]1C[C@H](N)[C@H](O)[C@H](C)O1` [DOXORUBICIN HYDROCHLORIDE], the IC50 with Caco-2 came to 0.97 µM; in the experiment with NCI-H460, 0.98 µM; in the experiment with SMMC-7721, 2.24 µM.
Consider `C[C@H]1CC[C@@H](O)[C@@]2(C)C[C@H](O)CC[C@]12O`, for which the MIC against Candida albicans [4] is 100 µg/mL (≈ 467 µM); with Candida parapsilosis [5], 100 µg/mL (≈ 467 µM); in the experiment on Cryptococcus neoformans [6], > 100 µg/mL. For the same molecule, the IC50 with Caco-2 is 42.5 µM; in the experiment with NCI-H460 it was > 100 µM; with SMMC-7721, > 100 µM; with BGC-823 it was 47.2 µM.
For the molecule `CC1(C)C[C@H]2[C@H]1CC[C@@]1(C)C[C@]2(O)CC[C@@H]1O`, the result in the experiment on Candida parapsilosis [1], with Candida albicans [2], in the experiment with Cryptococcus neoformans [3], in the experiment on Escherichia coli, in the experiment on Caco-2 and with Staphylococcus aureus was inactive. For the same molecule, the result in the experiment on NCI-H460, in the experiment with SMMC-7721, with Bacillus spizizenii and with BGC-823 was inactive.
With `CO/C1=C\C(C)=C\[C@@H](C)[C@@H](O)[C@@H](C)C/C(C)=C/C=C/[C@H](OC)[C@@H]([C@@H](C)[C@@H](O)[C@H](C)[C@@]2(O)C[C@@H](OC)[C@H](C)[C@@H](C(C)C)O2)OC1=O` [BAFILOMYCIN G], the result in the experiment on Candida parapsilosis [1], with Candida albicans [2], with Cryptococcus neoformans [3], with Escherichia coli, with Staphylococcus aureus and in the experiment on Bacillus spizizenii was inactive. The IC50 in the experiment with Caco-2 is > 100 µM; with NCI-H460, > 100 µM; in the experiment with SMMC-7721, 8.67 µM; in the experiment with BGC-823, 69.2 µM.
Consider `CO/C1=C\C(C)=C\[C@@H](C)[C@@H](O)[C@@H](C)C/C(C)=C/C=C/[C@H](OC)[C@@H]([C@@H](C)[C@@H](O)[C@H](C)[C@@]2(O)C[C@@H](OC(=O)/C=C/C(N)=O)[C@H](C)[C@@H](C(C)C)O2)OC1=O`, for which the results for the MIC against Candida albicans [4], in the experiment with Candida parapsilosis [5] and in the experiment with Cryptococcus neoformans [6] were 100 µg/mL (≈ 139 µM), 1.56 µg/mL (≈ 2.17 µM) and 25 µg/mL (≈ 34.7 µM), respectively. The 50% inhibitory concentration (IC50) in the experiment with Caco-2 amounted to 2.3 µM; with NCI-H460, 2.34 µM; with SMMC-7721, 1.05 µM; in the experiment with BGC-823, 0.99 µM.
On to `CO/C1=C/C(C)=C/[C@@H](C)[C@@H](O)[C@@H](C)C/C(C)=C/C=C/[C@H](OC)C([C@@H](C)[C@@H](O)[C@H](C)C(=O)/C=C/[C@H](C)[C@H](O)C(C)C)OC1=O` (some centres not stated), for which the outcome in the experiment with Candida parapsilosis [1], with Candida albicans [2], in the experiment with Cryptococcus neoformans [3], with Escherichia coli, in the experiment on Staphylococcus aureus and in the experiment on Bacillus spizizenii was inactive. For the same molecule, the IC50 in the experiment with Caco-2 came to 14.6 µM; in the experiment with NCI-H460 it was 49.8 µM; with SMMC-7721, 9.79 µM; in the experiment with BGC-823 it was 9.46 µM.
As for `CO/C1=C\C(C)=C\[C@@H](C)[C@@H](O)[C@@H](C)C/C(C)=C/C=C/[C@H](OC)[C@@H]([C@@H](C)[C@@H](O)[C@H](C)[C@@]2(O)CC[C@H](C)[C@@H](C(C)C)O2)OC1=O`, the MIC against Candida albicans [4] stood at 100 µg/mL (≈ 165 µM); with Candida parapsilosis [5], 3.13 µg/mL (≈ 5.16 µM); against Cryptococcus neoformans [6], 25 µg/mL (≈ 41.2 µM). For the same molecule, the concentration for half-maximal inhibition (IC50) with Caco-2 was 46.2 µM; with NCI-H460, 44.1 µM; in the experiment on SMMC-7721 it was 10.1 µM; with BGC-823, 11.8 µM.
As for `C[C@H]1[C@@H](O)CC[C@@]2(C)CCCC[C@]12O`, the outcome with Candida parapsilosis [1], in the experiment on Candida albicans [2], in the experiment with Cryptococcus neoformans [3], with Escherichia coli, in the experiment with Staphylococcus aureus and in the experiment with Bacillus spizizenii was inactive. For the same molecule, the IC50 is > 100 µM in the experiment with Caco-2, > 100 µM in the experiment on NCI-H460, > 100 µM in the experiment with SMMC-7721 and 49.3 µM in the experiment with BGC-823.
As to `C[C@@H]1[C@H](O)[C@@H](C)/C=C/C=C/C=C/C=C/C=C/C=C/C=C/[C@H](O[C@@H]2O[C@H](C)[C@@H](O)[C@H](N)[C@@H]2O)C[C@@H]2O[C@](O)(C[C@@H](O)C[C@@H](O)[C@H](O)CC[C@@H](O)C[C@@H](O)CC(=O)O[C@H]1C)C[C@H](O)[C@H]2C(=O)O` [AMPHOTERICIN B], the MIC with Candida albicans [4] came out at 1 µg/mL (≈ 1.08 µM); against Candida parapsilosis [5] it was 2 µg/mL (≈ 2.16 µM); in the experiment with Cryptococcus neoformans [6] it was 2 µg/mL (≈ 2.16 µM).
Take `CC1(C)C[C@H]2[C@H]1CC[C@]1(C)CCC[C@@]2(O)C1`: the outcome with Candida parapsilosis [1], in the experiment with Candida albicans [2], with Cryptococcus neoformans [3], in the experiment with Escherichia coli, with Caco-2 and in the experiment on Staphylococcus aureus was inactive. Also, the outcome in the experiment with NCI-H460, with SMMC-7721, in the experiment with Bacillus spizizenii and with BGC-823 was inactive.
`C/C1=C\[C@@H](O)C[C@H](C)/C=C/[C@H](C(C)(C)O)CC1`: the result in the experiment with Candida parapsilosis [1], with Candida albicans [2], with Cryptococcus neoformans [3], in the experiment with Escherichia coli, in the experiment with Caco-2 and in the experiment with Staphylococcus aureus was inactive. The result with NCI-H460, in the experiment on SMMC-7721, in the experiment on Bacillus spizizenii and in the experiment on BGC-823 was inactive.
Consider `CO/C1=C\C(C)=C\[C@@H](C)[C@@H](O)[C@@H](C)C/C(C)=C/C=C/[C@H](OC)[C@@H]([C@@H](C)[C@@H](O)[C@H](C)[C@@]2(OC)C[C@@H](OC(=O)/C=C/C(N)=O)[C@H](C)[C@@H](C(C)C)O2)OC1=O`, for which the result in the experiment with Candida parapsilosis [1], in the experiment with Candida albicans [2], in the experiment on Cryptococcus neoformans [3], in the experiment on Escherichia coli, with Staphylococcus aureus and in the experiment with Bacillus spizizenii was inactive. Also, the IC50 came to 2.81 µM in the experiment with Caco-2, 5.02 µM in the experiment with NCI-H460, 1.36 µM in the experiment on SMMC-7721 and 3.58 µM in the experiment with BGC-823.
